In ChEMBL document CHEMBL4346727, “Synthesis and pharmacological evaluation of novel N-Mannich bases derived from 5,5-diphenyl and 5,5-di(propan-2-yl)imidazolidine-2,4-dione core” (Bioorg Med Chem Lett, 2019):
Activity calls are given as the source filed them. Unless noted, the rule behind the calls is not given here.

What was measured:
[1] = Neurotoxicity in Sprague-Dawley rat at 30 mg/kg, po measured after 15 mins by rotarod test; type: toxicity, organism-based; conditions: in vivo, 0.25 h
Outline: (§1)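 Rats given one oral dose of 30 mg/kg and tested on the rotarod at 0.25, 0.5, 1, 2, 4 and 6 h.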

Rattus norvegicus [2] = experiment: Anticonvulsant activity in Sprague-Dawley rat assessed as protection against 150 mA current-induced seizure at 30 mg/kg, po measured after 4 hrs by maximal electroshock seizure test; type: functional, organism-based
Outline: (§2)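 Rats received 30 mg/kg orally and were given maximal electroshock at 0.25, 0.5, 1, 2, 4 and 6 h. Read-out is the number of rats protected out of four.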

Mus musculus [3] = experiment: Anticonvulsant activity in CD1 mouse assessed as protection against subcutaneous pentylenetetrazole-induced seizures at 300 mg/kg, ip and measured after 0.5 hrs; type: functional, organism-based
Outline: (§3)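 Mice were screened after intraperitoneal doses of 30, 100 and 300 mg/kg in the maximal electroshock and subcutaneous pentylenetetrazole tests, examined at 0.5 and 4 h. The value recorded is the minimum dose showing activity. No activity up to 300 mg/kg is scored as absent.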

Mus musculus [4] = experiment: Anticonvulsant activity in CD1 mouse assessed as protection against 50 mA current-induced seizure at 300 mg/kg, ip and measured after 0.5 hrs by maximal electroshock seizure test; type: functional, organism-based; outline: as §3
Rattus norvegicus [5] = experiment: Anticonvulsant activity in Sprague-Dawley rat assessed as protection against 150 mA current-induced seizure at 30 mg/kg, po measured after 30 mins by maximal electroshock seizure test; type: functional, organism-based; outline: as §2
[6] = Neurotoxicity in Sprague-Dawley rat at 30 mg/kg, po measured after 30 mins by rotarod test; type: toxicity, organism-based; conditions: in vivo, 0.5 h; outline: as §1
Mus musculus [7] = experiment: Anticonvulsant activity in CD1 mouse assessed as protection against subcutaneous pentylenetetrazole-induced seizures at 300 mg/kg, ip and measured after 4 hrs; type: functional, organism-based; outline: as §3
[8] = Neurotoxicity in CD1 mouse at 300 mg/kg, ip and measured after 4 hrs hrs by rotarod test; type: toxicity, organism-based; conditions: in vivo
Outline: (§4)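 Mice dosed intraperitoneally at 30, 100 and 300 mg/kg, then tested on the rotarod at 0.5 h and 4 h. The value recorded is the minimum dose at which neurotoxicity appeared. A dash means no neurotoxicity at the top dose of 300 mg/kg.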

Rattus norvegicus [9] = experiment: Anticonvulsant activity in Sprague-Dawley rat assessed as protection against 150 mA current-induced seizure at 30 mg/kg, po measured after 2 hrs by maximal electroshock seizure test; type: functional, organism-based; outline: as §2
Mus musculus [10] = experiment: Anticonvulsant activity in ip dosed CD1 mouse assessed as protection against 50 mA current-induced seizure and measured after 4 hrs by maximal electroshock seizure test; type: functional; conditions: read-out: MED; outline: as §3
[11] = Neurotoxicity in Sprague-Dawley rat at 30 mg/kg, po measured after 4 hr by rotarod test; type: toxicity, organism-based; conditions: in vivo; outline: as §1
[12] = Neurotoxicity in Sprague-Dawley rat at 30 mg/kg, po measured after 1 hr by rotarod test; type: toxicity, organism-based; conditions: in vivo; outline: as §1
[13] = Neurotoxicity in Sprague-Dawley rat at 30 mg/kg, po measured after 2 hr by rotarod test; type: toxicity, organism-based; conditions: in vivo; outline: as §1
[14] = Neurotoxicity in Sprague-Dawley rat at 30 mg/kg, po measured after 6 hrs hr by rotarod test; type: toxicity, organism-based; conditions: in vivo; outline: as §1
Rattus norvegicus [15] = experiment: Anticonvulsant activity in Sprague-Dawley rat assessed as protection against 150 mA current-induced seizure at 30 mg/kg, po measured after 1 hr by maximal electroshock seizure test; type: functional, organism-based; outline: as §2
[16] = Neurotoxicity in CD1 mouse at 300 mg/kg, ip and measured after 0.5 hrs by rotarod test; type: toxicity, organism-based; conditions: in vivo; outline: as §4
Rattus norvegicus [17] = experiment: Anticonvulsant activity in Sprague-Dawley rat assessed as protection against 150 mA current-induced seizure at 30 mg/kg, po measured after 15 mins by maximal electroshock seizure test; type: functional, organism-based; outline: as §2
[18] = Neurotoxicity in ip dosed CD1 mouse model by rotarod test; type: toxicity, organism-based; conditions: in vivo
Mus musculus [19] = experiment: Anticonvulsant activity in ip dosed CD1 mouse assessed as protection against subcutaneous pentylenetetrazole-induced seizures and measured after 4 hrs; type: functional; conditions: CD1, 4 h, read-out: MED; outline: as §3
[20] = Protection index, ratio of TD50 for neurotoxicity in ip dosed CD1 mouse by rotarod test to ED50 for anticonvulsant activity in ip dosed CD1 mouse model of subcutaneous PTZ-induced seizures; type: toxicity, organism-based; conditions: in vivo, read-out: Ratio TD50/ED50
Mus musculus [21] = experiment: Anticonvulsant activity in ip dosed CD1 mouse assessed as protection against subcutaneous pentylenetetrazole-induced seizures; type: functional
Outline: (§5)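 Median effective doses were quantified in the maximal electroshock, subcutaneous pentylenetetrazole and 6 Hz tests after intraperitoneal dosing in mice or oral dosing in rats, at the time of peak effect. ED50 values are reported with ranges in parentheses.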

[22] = Neurotoxicity in ip dosed CD1 mouse assessed as time to peak effect by rotarod test; type: toxicity, organism-based; conditions: in vivo
[23] = Neurotoxicity in ip dosed CD1 mouse and measured after 0.5 hrs by rotarod test; type: toxicity, organism-based; conditions: in vivo; outline: as §4
Mus musculus [24] = experiment: Anticonvulsant activity in ip dosed CD1 mouse assessed as time to peak effect on protection against 50 mA current-induced seizures; type: functional; outline: as §5
Mus musculus [25] = experiment: Anticonvulsant activity in CD1 mouse assessed as protection against 50 mA current-induced seizure at 300 mg/kg, ip and measured after 4 hrs by maximal electroshock seizure test; type: functional, organism-based; outline: as §3
Mus musculus [26] = experiment: Anticonvulsant activity in ip dosed CD1 mouse assessed as time to peak effect on protection against 32 mA current-induced seizure by 6 Hz psychomotor seizure test; type: functional; outline: as §5
Mus musculus [27] = experiment: Potency index, ratio of phenytoin ED50 to compound ED50 for anticonvulsant activity protection against subcutaneous pentylenetetrazole-induced seizures in ip dosed CD1 mouse; type: functional
Mus musculus [28] = experiment: Anticonvulsant activity in ip dosed CD1 mouse assessed as time to peak effect on protection against subcutaneous pentylenetetrazole-induced seizures; type: functional; outline: as §5
Mus musculus [29] = experiment: Anticonvulsant activity in ip dosed CD1 mouse assessed as protection against 50 mA current-induced seizure and measured after 0.5 hrs by maximal electroshock seizure test; type: functional; conditions: read-out: MED; outline: as §3
[30] = Neurotoxicity in CD1 mouse at 50 mg/kg, ip measured after 30 mins by rotarod test; conditions: in vivo, 0.5 h
[31] = Neurotoxicity in CD1 mouse at 50 mg/kg, ip measured after 2 hrs by rotarod test; conditions: in vivo
[32] = Neurotoxicity in CD1 mouse at 50 mg/kg, ip measured after 1 hr by rotarod test; conditions: in vivo
Mus musculus [33] = experiment: Anticonvulsant activity in CD1 mouse assessed as protection against 32 mA current-induced seizure at 50 mg/kg, ip measured after 4 hrs by 6 Hz psychomotor seizure test
[34] = Neurotoxicity in CD1 mouse at 50 mg/kg, ip measured after 4 hrs by rotarod test; conditions: in vivo
[35] = Neurotoxicity in CD1 mouse at 50 mg/kg, ip measured after 15 mins by rotarod test; conditions: in vivo, 0.25 h
Rattus norvegicus [36] = experiment: Anticonvulsant activity in po dosed Sprague-Dawley rat assessed as time to peak effect on protection against 32 mA current-induced seizure by 6 Hz psychomotor seizure test; type: functional
[37] = Protection index, ratio of TD50 for neurotoxicity in ip dosed CD1 mouse by rotarod test to ED50 for anticonvulsant activity in ip dosed CD1 mouse by maximal electroshock seizure test; type: toxicity, organism-based; conditions: in vivo, read-out: Ratio TD50/ED50
Rattus norvegicus [38] = experiment: Anticonvulsant activity in po dosed Sprague-Dawley rat assessed as protection against subcutaneous pentylenetetrazole-induced seizures; type: functional
Rattus norvegicus [39] = experiment: Anticonvulsant activity in po dosed Sprague-Dawley rat assessed as time to peak effect on protection against subcutaneous pentylenetetrazole-induced seizures; type: functional
[40] = Neurotoxicity in po dosed Sprague-Dawley rat assessed as time to peak effect by rotarod test; type: toxicity, organism-based; conditions: in vivo
Rattus norvegicus [41] = experiment: Anticonvulsant activity in po dosed Sprague-Dawley rat assessed as time to peak effect on protection against 150 mA current-induced seizures; type: functional; outline: as §5
[42] = Neurotoxicity in po dosed Sprague-Dawley rat model by rotarod test; type: toxicity, organism-based; conditions: in vivo
Outline: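 Rats dosed orally; neurotoxicity scored on the rotarod. Screening used a fixed 30 mg/kg, with animals checked at 0.25, 0.5, 1, 2, 4 and 6 h; the reading is the number of four rats showing neurotoxicity. In quantitative runs, a median toxic dose (TD50, mg/kg) was determined after oral dosing at the time of peak effect.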

Mus musculus [43] = experiment: Anticonvulsant activity in ip dosed CD1 mouse assessed as protection against 32 mA current-induced seizure by 6 Hz psychomotor seizure test; type: functional; outline: as §5
[44] = Protection index, ratio of TD50 for neurotoxicity in po dosed Sprague-Dawley rat by rotarod test to ED50 for anticonvulsant activity in po dosed Sprague-Dawley rat by maximal electroshock seizure test; type: toxicity, organism-based; conditions: in vivo, read-out: Ratio TD50/ED50
[45] = Neurotoxicity in ip dosed CD1 mouse and measured after 4 hrs by rotarod test; type: toxicity, organism-based; conditions: in vivo; outline: as §4

SMILES | Activity [1] | Activity (Rattus norvegicus [2]) | MED (Mus musculus [3]) | Activity (Mus musculus [4]) | Activity (Rattus norvegicus [5]) | Activity [6] | Activity (Mus musculus [7]) | Activity [8] | minimal effective dose (Mus musculus [10]) [mg/kg] | Activity [11] | Activity [12] | Activity [13] | Activity [16] | Activity (Rattus norvegicus [17]) | ED50 (Mus musculus [21]) [mg/kg] | Time [22] [h] | minimal neurotoxic dose [23] [mg/kg] | Time (Mus musculus [24]) [h] | Time (Mus musculus [26]) [h] | Time (Mus musculus [28]) [h] | also measured
CC(C)C1(C(C)C)NC(=O)N(CN2CCN(c3ccccc3)CC2)C1=O | Non-Toxic | inactive | inactive | inactive | inactive | Non-Toxic | inactive | Non-Toxic | 300 | Non-Toxic | Non-Toxic | Non-Toxic | Non-Toxic | inactive | – | – | – | – | – | – | Activity (Rattus norvegicus [9]): inactive; Activity [14]: Non-Toxic; Activity (Rattus norvegicus [15]): inactive
CC(C)C1(C(C)C)NC(=O)N(CN2CCN(CCc3ccccc3)CC2)C1=O | – | – | inactive | inactive | – | – | – | Non-Toxic | – | – | – | – | – | – | 89.4 | 4 | 300 | 4 | 4 | 4 | TD50 [18]: > 200 mg/kg; minimal effective dose (Mus musculus [19]): 100 mg/kg; selectivity ratio [20]: > 2.23; Activity (Mus musculus [25]): inactive; Ratio ED50 (Mus musculus [27]): 5.5
O=C1NC(c2ccccc2)(c2ccccc2)C(=O)N1CN1CCN(CCc2ccccc2)CC1 | Non-Toxic | inactive | inactive | – | Active | Non-Toxic | inactive | Non-Toxic | 30 | Non-Toxic | Non-Toxic | Non-Toxic | Non-Toxic | inactive | – | – | – | – | – | – | minimal effective dose (Mus musculus [29]): 100 mg/kg; Activity [30]: Non-Toxic; Activity [31]: Non-Toxic; Activity [32]: Non-Toxic; Activity (Mus musculus [33]): Active; Activity [34]: Non-Toxic; Activity [35]: Non-Toxic
O=C1NC(=O)C(c2ccccc2)(c2ccccc2)N1 [PHENYTOIN] | – | – | inactive | – | – | – | inactive | – | 30 | – | – | – | – | – | > 500 | 1 | 100 | 1 | 1 | 1 | minimal effective dose (Mus musculus [29]): 30 mg/kg; Time (Rattus norvegicus [36]): 1 h; selectivity ratio [37]: 7.27; ED50 (Rattus norvegicus [38]): > 500 mg/kg; Time (Rattus norvegicus [39]): 1 h; Time [40]: 1 h; Time (Rattus norvegicus [41]): 1 h; TD50 [42]: > 1000 mg/kg; ED50 (Mus musculus [43]): > 60 mg/kg; selectivity ratio [44]: > 35.6; MTC [45]: 100 mg/kg
